pIC50: −log10 of the molar value.
Columns and labels:
Bacillus subtilis = assay: Antibacterial activity against Bacillus subtilis at […] by agar diffusion test; type: functional
Escherichia coli = assay: Antibacterial activity against Escherichia coli at […] by agar diffusion test; type: functional
Staphylococcus aureus = assay: Antibacterial activity against Staphylococcus aureus at […] by agar diffusion test; type: functional
[1] = test system: Streptomyces viridochromogenes; assay: Antibacterial activity against Streptomyces viridochromogenes at […] by agar diffusion test; type: functional
Candida albicans = assay: Antifungal activity against Candida albicans at […] by agar diffusion test; type: functional
Rhizomucor miehei = assay: Antifungal activity against Mucor miehei at […] by agar diffusion test; type: functional
Chlorella vulgaris = assay: Antialgal activity against Chlorella vulgaris at […] by agar diffusion test; type: functional
Chlorella sorokiniana = assay: Antialgal activity against Chlorella sorokiniana at […] by agar diffusion test; type: functional
Desmodesmus subspicatus = assay: Antialgal activity against Scenedesmus subspicatus at […] by agar diffusion test; type: functional
[2] = Cytotoxicity against human 1218L cells after 4 days by propidium iodide assay; type: functional, cell-based; conditions: 96 h
Outline: (§1)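 Monolayer cell proliferation assay across a panel of up to 36 human tumour lines covering 14 solid tumour types. Lines came either from patient tumours grown as subcutaneous xenografts in NMRI nu/nu mice or from culture collections (ATCC, NCI, DSMZ). Potency is given as IC50.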

[3] = Cytotoxicity against human BXF T24 cells after 4 days by propidium iodide assay; type: functional, cell-based; conditions: T-24, 96 h; outline: as §1
[4] = Cytotoxicity against human 498NL cells after 4 days by propidium iodide assay; type: functional, cell-based; conditions: 96 h; outline: as §1
SF-268 = assay: Cytotoxicity against human SF268 cells after 4 days by propidium iodide assay; type: functional, cell-based; conditions: SF-268, 96 h; outline: as §1
HCT-116 = assay: Cytotoxicity against human HCT116 cells after 4 days by propidium iodide assay; type: functional, cell-based; conditions: HCT-116, 96 h; outline: as §1
HT-29 = assay: Cytotoxicity against human HT-29 cells after 4 days by propidium iodide assay; type: functional, cell-based; conditions: HT-29, 96 h; outline: as §1
[5] = Cytotoxicity against human GXF251L cells after 4 days by propidium iodide assay; type: functional, cell-based; conditions: GXF 251L, 96 h; outline: as §1
[6] = Cytotoxicity against human 536L cells after 4 days by propidium iodide assay; type: functional, cell-based; conditions: 96 h; outline: as §1
[7] = Cytotoxicity against human 1121L cells after 4 days by propidium iodide assay; type: functional, cell-based; conditions: 96 h; outline: as §1
[8] = Cytotoxicity against human 289L cells after 4 days by propidium iodide assay; type: functional, cell-based; conditions: 96 h; outline: as §1
[9] = Cytotoxicity against human 526L cells after 4 days by propidium iodide assay; type: functional, cell-based; conditions: 96 h; outline: as §1
[10] = Cytotoxicity against human LXFL 529L cells after 4 days by propidium iodide assay; type: functional, cell-based; conditions: 96 h; outline: as §1
[11] = Cytotoxicity against human 629L cells after 4 days by propidium iodide assay; type: functional, cell-based; conditions: 96 h; outline: as §1
NCI-H460 = assay: Cytotoxicity against human H460 cells after 4 days by propidium iodide assay; type: functional, cell-based; conditions: NCI-H460, 96 h; outline: as §1
[12] = Cytotoxicity against human MAXF 401NL cells after 4 days by propidium iodide assay; type: functional, cell-based; conditions: 96 h; outline: as §1
MCF7 = assay: Cytotoxicity against human MCF7 cells after 4 days by propidium iodide assay; type: functional, cell-based; conditions: MCF7, 96 h; outline: as §1
[13] = Cytotoxicity against human 276L cells after 4 days by propidium iodide assay; type: functional, cell-based; conditions: 96 h; outline: as §1
[14] = Cytotoxicity against human 394NL cells after 4 days by propidium iodide assay; type: functional, cell-based; conditions: 96 h; outline: as §1
[15] = Cytotoxicity against human MEXF 462NL cells after 4 days by propidium iodide assay; type: functional, cell-based; conditions: 96 h; outline: as §1
[16] = Cytotoxicity against human 514L cells after 4 days by propidium iodide assay; type: functional, cell-based; conditions: 96 h; outline: as §1
[17] = Cytotoxicity against human 520L cells after 4 days by propidium iodide assay; type: functional, cell-based; conditions: 96 h; outline: as §1
[18] = Cytotoxicity against human 1619L cells after 4 days by propidium iodide assay; type: functional, cell-based; conditions: 96 h; outline: as §1
[19] = Cytotoxicity against human 899L cells after 4 days by propidium iodide assay; type: functional, cell-based; conditions: 96 h; outline: as §1
OVCAR-3 = assay: Cytotoxicity against human OVCAR-3 cells after 4 days by propidium iodide assay; type: functional, cell-based; conditions: OVCAR-3, 96 h; outline: as §1
[20] = Cytotoxicity against human 1657L cells after 4 days by propidium iodide assay; type: functional, cell-based; conditions: 96 h; outline: as §1
PANC-1 = assay: Cytotoxicity against human PANC1 cells after 4 days by propidium iodide assay; type: functional, cell-based; conditions: PANC-1, 96 h; outline: as §1
CWR22R = assay: Cytotoxicity against human 22Rv1 cells after 4 days by propidium iodide assay; type: functional, cell-based; conditions: 22Rv1, 96 h; outline: as §1
DU-145 = assay: Cytotoxicity against human DU145 cells after 4 days by propidium iodide assay; type: functional, cell-based; conditions: DU-145, 96 h; outline: as §1
LNCaP = assay: Cytotoxicity against human LNCAP cells after 4 days by propidium iodide assay; type: functional, cell-based; conditions: 96 h; outline: as §1
[21] = Cytotoxicity against human PC3M cells after 4 days by propidium iodide assay; type: functional, cell-based; conditions: PC-3M, 96 h; outline: as §1
[22] = Cytotoxicity against human 1752L cells after 4 days by propidium iodide assay; type: functional, cell-based; conditions: 96 h; outline: as §1
[23] = Cytotoxicity against human 1781L cells after 4 days by propidium iodide assay; type: functional, cell-based; conditions: 96 h; outline: as §1
[24] = Cytotoxicity against human 393NL cells after 4 days by propidium iodide assay; type: functional, cell-based; conditions: 96 h; outline: as §1
[25] = Cytotoxicity against human RXF 486L cells after 4 days by propidium iodide assay; type: functional, cell-based; conditions: 96 h; outline: as §1
[26] = Cytotoxicity against human RXF 944L cells after 4 days by propidium iodide assay; type: functional, cell-based; conditions: 96 h; outline: as §1
[27] = Cytotoxicity against human UXF 1138L cells after 4 days by propidium iodide assay; type: functional, cell-based; conditions: 96 h; outline: as §1
[28] = in the assay text read “MTT assay” for “propidium iodide assay”

With CNC1=CC(=O)c2c(cnc(C)c2C)C1=O [MANSOURAMYCIN A] the “diameter of the inhibition zone (DIZ)” value (Bacillus subtilis) was 10 mm, the “diameter of the inhibition zone (DIZ)” value (Escherichia coli) was 10 mm and the “diameter of the inhibition zone (DIZ)” value (Staphylococcus aureus) was 12 mm. For the same compound, the “diameter of the inhibition zone (DIZ)” value [1] was 0 mm, the “diameter of the inhibition zone (DIZ)” value (Candida albicans) was 0 mm and the “diameter of the inhibition zone (DIZ)” value (Rhizomucor miehei) was 0 mm. For the same compound, the “diameter of the inhibition zone (DIZ)” value (Chlorella vulgaris) was 22 mm, the “diameter of the inhibition zone (DIZ)” value (Chlorella sorokiniana) was 17 mm and the “diameter of the inhibition zone (DIZ)” value (Desmodesmus subspicatus) was 25 mm. The pIC50 [2] was 4.55, the pIC50 [3] was 4.90 and the pIC50 [4] was 4.84. For the same compound, the pIC50 (SF-268) was 4.84, the pIC50 (HCT-116) was 5.04 and the pIC50 (HT-29) was 5.33. For the same compound, the pIC50 [5] was 4.50, the pIC50 [6] was 6.15 and the pIC50 [7] was 4.57. The pIC50 [8] was 4.72, the pIC50 [9] was 4.72 and the pIC50 [10] was 4.91. It also gave a pIC50 [11] of 5.39, a pIC50 (NCI-H460) of 5.15 and a pIC50 [12] of 4.32. For the same compound, the pIC50 (MCF7) was 5.63, the pIC50 [13] was 5.61 and the pIC50 [14] was 4.81. For the same compound, the pIC50 [15] was 4.30, the pIC50 [16] was 5.59 and the pIC50 [17, 28] was 5.26. It also gave a pIC50 [18, 28] of 4.88, a pIC50 [19, 28] of 4.46 and a pIC50 (OVCAR-3; [28]) of 4.49. The pIC50 [20, 28] was 4.58, the pIC50 (PANC-1) was 4.57 and the pIC50 (CWR22R) was 4.66. For the same compound, the pIC50 (DU-145) was 5.90, the pIC50 (LNCaP) was 4.66 and the pIC50 [21] was 4.49. For the same compound, the pIC50 [22] was 4.33, the pIC50 [23] was 4.79 and the pIC50 [24] was 4.73. The pIC50 [25] was 4.23, the pIC50 [26] was 4.74 and the pIC50 [27, 28] was 4.74.

Compound CNC1=CC(=O)c2cc(C(=O)OC)ncc2C1=O has a pIC50 [2] of 6.87, a pIC50 [3] of 8.10 and a pIC50 [4] of 6.89. It also gave a pIC50 (SF-268) of 8.10, a pIC50 (HCT-116) of 6.94 and a pIC50 (HT-29) of 6.84. For the same compound, the pIC50 [5] was 6.78, the pIC50 [6] was 6.84 and the pIC50 [7] was 6.82. It also gave a pIC50 [8] of 6.89, a pIC50 [9] of 6.96 and a pIC50 [10] of 7.05. The pIC50 [11] was 7.80, the pIC50 (NCI-H460) was 6.87 and the pIC50 [12] was 6.71. The pIC50 (MCF7) was 7.92, the pIC50 [13] was 8.10 and the pIC50 [14] was 6.97. It also gave a pIC50 [15] of 6.75, a pIC50 [16] of 7.92 and a pIC50 [17] of 7.92. For the same compound, the pIC50 [18] was 7.35, the pIC50 [19] was 6.87 and the pIC50 (OVCAR-3) was 7.92. For the same compound, the pIC50 [20] was 7.21, the pIC50 (PANC-1) was 6.26 and the pIC50 (CWR22R) was 6.17. The pIC50 (DU-145) was 6.00, the pIC50 (LNCaP) was 5.84 and the pIC50 [21] was 6.67. The pIC50 [22] was 6.89, the pIC50 [23] was 6.94 and the pIC50 [24] was 6.91. For the same compound, the pIC50 [25] was 5.78, the pIC50 [26] was 7.70 and the pIC50 [27] was 7.92.

Reference: ChEMBL document CHEMBL1153746, “Mansouramycins A-D, cytotoxic isoquinolinequinones from a marine streptomycete” (J Nat Prod, 2009)
